Experiments:
[1] = biological target: Human immunodeficiency virus type 1 protease (Human immunodeficiency virus 1, UniProt Q72874); experiment: Inhibitory activity against HIV protease
Procedure, shortened: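 Enzyme inhibition constants measured against HIV-1 protease following a previously published protocol. Values are means of two determinations.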

MT2 [2] = experiment: Antiviral activity against HIV1 IIIB strain in MT2 cells; type: functional, cell-based
Procedure, shortened: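 IC50 from inhibition of HIV-1 IIIb-induced cytopathogenicity in MT-2 cells. Assays run in duplicate; values are means of two or three determinations.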

MT2 [3] = experiment: Cytotoxicity against MT2 cells; type: functional; details: Homo sapiens

Structure (SMILES)	Ki [1] [nM]	other results
COc1ccc2c(c1)C(C)(N(CC(C)C)C[C@@H](O)[C@H](Cc1ccccc1)NC(=O)O[C@H]1CO[C@H]3OCC[C@H]31)C(=O)N2 (stereo in doubt; 15a)	102	–
COc1ccc2c(c1)C(C)(N(CC(C)C)C[C@@H](O)[C@H](Cc1ccccc1)NC(=O)O[C@H]1CO[C@H]3OCC[C@H]31)C(=O)N2 (stereo in doubt; 15b)	130	–
CC1(N(Cc2ccccc2)C[C@@H](O)[C@H](Cc2ccccc2)NC(=O)O[C@H]2CO[C@H]3OCC[C@H]32)C(=O)Nc2ccccc21 (stereo partly specified)	26	–
CC(C)CCN(C[C@@H](O)[C@H](Cc1ccccc1)NC(=O)O[C@H]1CO[C@H]2OCC[C@H]21)C1(C)C(=O)Nc2ccccc21 (stereo partly specified)	7	–
C=CCCC1(N(CC=C)C[C@@H](O)[C@H](Cc2ccccc2)NC(=O)O[C@H]2CO[C@H]3OCC[C@H]32)C(=O)Nc2ccccc21 (stereo partly specified)	47	–
CC(C)(C)NC(=O)[C@@H]1C[C@@H]2CCCC[C@@H]2CN1C[C@@H](O)[C@H](Cc1ccccc1)NC(=O)[C@H](CC(N)=O)NC(=O)c1ccc2ccccc2n1 [SAQUINAVIR]	–	IC50 (MT2 [2]; Homo sapiens, IIIB, MT2): 5 nM; CC50 (MT2 [3]): > 10000 nM
O=C(N[C@@H](Cc1ccccc1)[C@H](O)CN1CC=CCC12C(=O)Nc1ccccc12)O[C@H]1CO[C@H]2OCC[C@H]21 (stereo partly specified)	126	–
C=CCN(C[C@@H](O)[C@H](Cc1ccccc1)NC(=O)O[C@H]1CO[C@H]2OCC[C@H]21)C1(CC=C)C(=O)Nc2ccccc21 (stereo partly specified)	5	–

Now from value to compound, other results behind:

Ki [1] [nM]	Structure (SMILES)	other results
> 1000	O=C(N[C@@H](Cc1ccccc1)[C@H](O)CN1CCCCC12C(=O)Nc1ccccc12)O[C@H]1CO[C@H]2OCC[C@H]21 (stereo partly specified)	–
7	C=CCC1(N(CC(C)C)C[C@@H](O)[C@H](Cc2ccccc2)NC(=O)O[C@H]2CO[C@H]3OCC[C@H]32)C(=O)Nc2ccccc21 (stereo in doubt; 14b)	–
6	CC(C)CN(C[C@@H](O)[C@H](Cc1ccccc1)NC(=O)O[C@H]1CO[C@H]2OCC[C@H]21)C1(C)C(=O)Nc2ccccc21 (stereo in doubt; 3a)	IC50 (MT2 [2]; Homo sapiens, IIIB, MT2): 300 nM; CC50 (MT2 [3]): > 10000 nM
60	CC(C)CN(C[C@@H](O)[C@H](Cc1ccccc1)NC(=O)O[C@H]1CO[C@H]2OCC[C@H]21)C1(C)C(=O)N(C)c2ccccc21 (stereo in doubt; 16b)	–
> 1000	O=C(N[C@@H](Cc1ccccc1)[C@H](O)CN1CC=CCCC12C(=O)Nc1ccccc12)O[C@H]1CO[C@H]2OCC[C@H]21 (stereo partly specified)	–
> 1000	O=C(N[C@@H](Cc1ccccc1)[C@H](O)CN1CCCCCC12C(=O)Nc1ccccc12)O[C@H]1CO[C@H]2OCC[C@H]21 (stereo partly specified)	–
2	C=CCC1(N(CC(C)C)C[C@@H](O)[C@H](Cc2ccccc2)NC(=O)O[C@H]2CO[C@H]3OCC[C@H]32)C(=O)Nc2ccccc21 (stereo in doubt; 14a)	–
42	CC(C)CN(C[C@@H](O)[C@H](Cc1ccccc1)NC(=O)O[C@H]1CO[C@H]2OCC[C@H]21)C1(C)C(=O)N(C)c2ccccc21 (stereo in doubt; 16a)	–
3	CC(C)CN(C[C@@H](O)[C@H](Cc1ccccc1)NC(=O)O[C@H]1CO[C@H]2OCC[C@H]21)C1(C)C(=O)Nc2ccccc21 (stereo in doubt; 3b)	IC50 (MT2 [2]; mt2): 480 nM
